# Results published in ChEMBL document CHEMBL5724801, “EUbOPEN Chemogenomics Library - Multiplex” (2024).
# Where “and” joins values, the source holds several entries; their conditions need not be identical. Identical values can stand only once.
# System: HEK-293T
# Test: Multiplex assay against HEK293T
# Format: toxicity, cell-based
# Settings: human
# How it was run: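 Live cells were stained at seeding with Hoechst33342, BioTracker Green Microtubule Cytoskeleton Dye, MitoTracker Red and Annexin V Alexa Fluor 680. Following compound addition, they were imaged on a CQ1 microscope at 37°C and 5% CO2 and gated by CellPathfinder machine learning into Hoechst high-intensity objects or normal cells, with normal cells split into healthy, pyknosed or fragmented nuclei and pyknosed cells into mitotic or apoptotic. Tubulin, mitochondrial-mass and membrane-permeability phenotypes are per cents of healthy-nucleus cells.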
# [1] = 12 h, 1 µM, compound concentration 1 uM
# [2] = 12 h, 10 µM, compound concentration 10 uM
# [3] = 24 h, 1 µM, compound concentration 1 uM
# [4] = 24 h, 10 µM, compound concentration 10 uM
# [5] = 48 h, 1 µM, compound concentration 1 uM
# [6] = 48 h, 10 µM, compound concentration 10 uM
compound,measurement,setting,value
Cc1cc(C(C#N)c2ccc(Cl)cc2)c(Cl)cc1NC(=O)c1cc(I)cc(I)c1O (stereo not drawn) [CLOSANTEL],Population Apoptotic (%),[1],6.57% and 5.41%
same,Population Fragmented Nuclei (%),[1],3.34% and 0.56%
same,Population Hoechst High Intensity Objects (%),[1],0%
same,Population Membrane Permeable-Phenotype (%),[1],1.66% and 0%
same,Population Mitotic Cells (%),[1],93.43% and 94.59%
same,Population Normal (%),[1],100%
same,Population Pyknosed Nuclei (%),[1],41.64% and 82.22%
same,Total Cell Count,[1],329 and 180
same,Population Apoptotic (%),[2],9.49% and 11.94%
same,Population Fragmented Nuclei (%),[2],1.44% and 2.52%
same,Population Hoechst High Intensity Objects (%),[2],0.29% and 0%
same,Population Membrane Permeable-Phenotype (%),[2],0%
same,Population Mitotic Cells (%),[2],90.51% and 88.06%
same,Population Normal (%),[2],99.71% and 100%
same,Population Pyknosed Nuclei (%),[2],39.37% and 84.28%
same,Total Cell Count,[2],349 and 159
same,Population Apoptotic (%),[3],9.09% and 12.78%
same,Population Fragmented Nuclei (%),[3],2.28% and 0.53%
same,Population Healthy Nuclei (%),[3],72.62% and 29.1%
same,Population Hoechst High Intensity Objects (%),[3],0.19% and 0%
same,Population Membrane Permeable-Phenotype (%),[3],1.05% and 0%
same,Population Mitochondria Different-Phenotype (%),[3],12.3% and 16.36%
same,Population Mitotic Cells (%),[3],90.91% and 87.22%
same,Population Normal (%),[3],99.81% and 100%
same,Population Pyknosed Nuclei (%),[3],25.1% and 70.37%
same,Population Tubulin-Different-Phenotype (%),[3],11.78% and 10.91%
same,Total Cell Count,[3],527 and 189
same,Population Apoptotic (%),[4],21.1% and 18.35%
same,Population Fragmented Nuclei (%),[4],2.28% and 2.25%
same,Population Healthy Nuclei (%),[4],75.1% and 36.52%
same,Population Hoechst High Intensity Objects (%),[4],0.21% and 2.73%
same,Population Membrane Permeable-Phenotype (%),[4],0.83% and 1.54%
same,Population Mitochondria Different-Phenotype (%),[4],12.15% and 7.69%
same,Population Mitotic Cells (%),[4],78.9% and 81.65%
same,Population Normal (%),[4],99.79% and 97.27%
same,Population Pyknosed Nuclei (%),[4],22.61% and 61.24%
same,Population Tubulin-Different-Phenotype (%),[4],3.04% and 9.23%
same,Total Cell Count,[4],483 and 183
same,Population Apoptotic (%),[5],9.63% and 18.42%
same,Population Fragmented Nuclei (%),[5],3.24% and 1.21%
same,Population Healthy Nuclei (%),[5],87.05% and 68.15%
same,Population Hoechst High Intensity Objects (%),[5],0% and 0.8%
same,Population Membrane Permeable-Phenotype (%),[5],4.96% and 1.78%
same,Population Mitochondria Different-Phenotype (%),[5],11.57% and 23.67%
same,Population Mitotic Cells (%),[5],90.37% and 81.58%
same,Population Normal (%),[5],100% and 99.2%
same,Population Fragmented Nuclei (%),[6],2.8% and 1.44%
same,Population Healthy Nuclei (%),[6],87.9% and 66.19%
same,Population Hoechst High Intensity Objects (%),[6],0.07% and 0%
same,Population Membrane Permeable-Phenotype (%),[6],1.34% and 0.54%
same,Population Mitochondria Different-Phenotype (%),[6],8.23% and 21.74%
same,Population Mitotic Cells (%),[6],96.03% and 80%
same,Population Normal (%),[6],99.93% and 100%
Cc1ccc(/C(=C\CN2CCCC2)c2ccccn2)cc1 [TRIPROLIDINE],Population Apoptotic (%),[1],34% and 50%
same,Population Fragmented Nuclei (%),[1],6% and 3%
same,Population Healthy Nuclei (%),[1],83% and 84%
same,Population Hoechst High Intensity Objects (%),[1],7% and 5%
same,Population Membrane Permeable-Phenotype (%),[1],0%
same,Population Mitochondria Different-Phenotype (%),[1],45% and 55%
same,Population Mitotic Cells (%),[1],65% and 50%
same,Population Normal (%),[1],92% and 94%
same,Population Pyknosed Nuclei (%),[1],9% and 11%
same,Population Tubulin-Different-Phenotype (%),[1],24% and 17%
same,Total Cell Count,[1],424 and 446
same,Population Apoptotic (%),[2],44%
same,Population Fragmented Nuclei (%),[2],10% and 6%
same,Population Healthy Nuclei (%),[2],72% and 77%
same,Population Hoechst High Intensity Objects (%),[2],15% and 8%
same,Population Membrane Permeable-Phenotype (%),[2],0%
same,Population Mitochondria Different-Phenotype (%),[2],67% and 74%
same,Population Mitotic Cells (%),[2],56%
same,Population Normal (%),[2],84% and 91%
same,Population Pyknosed Nuclei (%),[2],16% and 15%
same,Population Tubulin-Different-Phenotype (%),[2],53% and 45%
same,Total Cell Count,[2],368 and 344
same,Population Apoptotic (%),[3],30%
same,Population Fragmented Nuclei (%),[3],10% and 9%
same,Population Healthy Nuclei (%),[3],78% and 82%
same,Population Hoechst High Intensity Objects (%),[3],3% and 7%
same,Population Membrane Permeable-Phenotype (%),[3],0%
same,Population Mitochondria Different-Phenotype (%),[3],27% and 34%
same,Population Mitotic Cells (%),[3],70% and 69%
same,Population Normal (%),[3],96% and 92%
same,Population Pyknosed Nuclei (%),[3],10% and 7%
same,Population Tubulin-Different-Phenotype (%),[3],18% and 9%
same,Total Cell Count,[3],574 and 541
same,Population Apoptotic (%),[4],36% and 27%
same,Population Fragmented Nuclei (%),[4],8% and 9%
same,Population Healthy Nuclei (%),[4],78% and 80%
same,Population Hoechst High Intensity Objects (%),[4],9% and 4%
same,Population Membrane Permeable-Phenotype (%),[4],0%
same,Population Mitochondria Different-Phenotype (%),[4],55% and 54%
same,Population Mitotic Cells (%),[4],63% and 72%
same,Population Normal (%),[4],90% and 95%
same,Population Pyknosed Nuclei (%),[4],13% and 10%
same,Population Tubulin-Different-Phenotype (%),[4],43% and 26%
same,Total Cell Count,[4],490 and 464
same,Population Apoptotic (%),[5],16% and 37%
same,Population Fragmented Nuclei (%),[5],14% and 10%
same,Population Healthy Nuclei (%),[5],79% and 84%
same,Population Hoechst High Intensity Objects (%),[5],1% and 3%
same,Population Membrane Permeable-Phenotype (%),[5],2% and 1%
same,Population Mitochondria Different-Phenotype (%),[5],17% and 13%
same,Population Mitotic Cells (%),[5],83% and 62%
same,Population Normal (%),[5],98% and 96%
same,Population Pyknosed Nuclei (%),[5],6% and 4%
same,Population Tubulin-Different-Phenotype (%),[5],11% and 6%
same,Total Cell Count,[5],950 and 837
same,Population Apoptotic (%),[6],43% and 33%
same,Population Fragmented Nuclei (%),[6],16% and 13%
same,Population Healthy Nuclei (%),[6],74% and 78%
same,Population Hoechst High Intensity Objects (%),[6],6% and 4%
same,Population Membrane Permeable-Phenotype (%),[6],0% and 1%
same,Population Mitochondria Different-Phenotype (%),[6],46% and 43%
same,Population Mitotic Cells (%),[6],56% and 66%
same,Population Normal (%),[6],93% and 95%
same,Population Pyknosed Nuclei (%),[6],9% and 7%
same,Population Tubulin-Different-Phenotype (%),[6],29% and 25%
same,Total Cell Count,[6],674 and 644
Cc1nc2ccc(Oc3ccc(F)cc3)cc2c(=O)n1C[C@H]1CCCN(C(C)C)C1.Cl,Population Apoptotic (%),[1],40% and 61%
same,Population Fragmented Nuclei (%),[1],7% and 5%
same,Population Healthy Nuclei (%),[1],80% and 70%
same,Population Membrane Permeable-Phenotype (%),[1],0%
same,Population Mitochondria Different-Phenotype (%),[1],50% and 69%
same,Population Mitotic Cells (%),[1],60% and 38%
same,Population Normal (%),[1],93% and 72%
same,Population Pyknosed Nuclei (%),[1],11% and 24%
same,Population Tubulin-Different-Phenotype (%),[1],42% and 34%
same,Total Cell Count,[1],381 and 204
same,Population Apoptotic (%),[2],54% and 61%
same,Population Fragmented Nuclei (%),[2],7% and 8%
same,Population Healthy Nuclei (%),[2],78% and 74%
same,Population Hoechst High Intensity Objects (%),[2],17% and 20%
same,Population Membrane Permeable-Phenotype (%),[2],0%
same,Population Mitochondria Different-Phenotype (%),[2],81% and 94%
same,Population Mitotic Cells (%),[2],45% and 38%
same,Population Normal (%),[2],82% and 79%
same,Population Pyknosed Nuclei (%),[2],13% and 17%
same,Population Tubulin-Different-Phenotype (%),[2],76% and 73%
same,Total Cell Count,[2],405 and 310
same,Population Apoptotic (%),[3],31% and 37%
same,Population Fragmented Nuclei (%),[3],11%
same,Population Healthy Nuclei (%),[3],80% and 72%
same,Population Membrane Permeable-Phenotype (%),[3],0%
same,Population Mitochondria Different-Phenotype (%),[3],36% and 52%
same,Population Mitotic Cells (%),[3],68% and 62%
same,Population Normal (%),[3],95% and 77%
same,Population Pyknosed Nuclei (%),[3],8% and 16%
same,Population Tubulin-Different-Phenotype (%),[3],27% and 20%
same,Total Cell Count,[3],553 and 281
same,Population Apoptotic (%),[4],49% and 68%
same,Population Fragmented Nuclei (%),[4],10% and 11%
same,Population Healthy Nuclei (%),[4],73% and 75%
same,Population Hoechst High Intensity Objects (%),[4],12% and 23%
same,Population Membrane Permeable-Phenotype (%),[4],3% and 0%
same,Population Mitochondria Different-Phenotype (%),[4],67% and 88%
same,Population Mitotic Cells (%),[4],50% and 31%
same,Population Normal (%),[4],87% and 76%
same,Population Pyknosed Nuclei (%),[4],15% and 12%
same,Population Tubulin-Different-Phenotype (%),[4],70% and 68%
same,Total Cell Count,[4],525 and 334
same,Population Apoptotic (%),[5],27% and 60%
same,Population Fragmented Nuclei (%),[5],19% and 13%
same,Population Healthy Nuclei (%),[5],75% and 80%
same,Population Hoechst High Intensity Objects (%),[5],1% and 7%
same,Population Membrane Permeable-Phenotype (%),[5],1% and 0%
same,Population Mitochondria Different-Phenotype (%),[5],22% and 36%
same,Population Mitotic Cells (%),[5],72% and 39%
same,Population Normal (%),[5],98% and 92%
same,Population Pyknosed Nuclei (%),[5],5% and 6%
same,Population Tubulin-Different-Phenotype (%),[5],14%
same,Total Cell Count,[5],901 and 380
same,Population Apoptotic (%),[6],47% and 67%
same,Population Fragmented Nuclei (%),[6],15% and 17%
same,Population Healthy Nuclei (%),[6],74% and 72%
same,Population Hoechst High Intensity Objects (%),[6],11% and 22%
same,Population Membrane Permeable-Phenotype (%),[6],2% and 0%
same,Population Mitochondria Different-Phenotype (%),[6],60% and 69%
same,Population Mitotic Cells (%),[6],52% and 32%
same,Population Normal (%),[6],88% and 78%
same,Population Pyknosed Nuclei (%),[6],9%
same,Population Tubulin-Different-Phenotype (%),[6],62% and 58%
same,Total Cell Count,[6],754 and 459
